Measurements of several laboratories.
Lines come from different studies, so protocols differ.
Target: Myosin light chain kinase (MYLK3, Homo sapiens, UniProt Q32MK0)
One construct used (Q32MK0 1-819): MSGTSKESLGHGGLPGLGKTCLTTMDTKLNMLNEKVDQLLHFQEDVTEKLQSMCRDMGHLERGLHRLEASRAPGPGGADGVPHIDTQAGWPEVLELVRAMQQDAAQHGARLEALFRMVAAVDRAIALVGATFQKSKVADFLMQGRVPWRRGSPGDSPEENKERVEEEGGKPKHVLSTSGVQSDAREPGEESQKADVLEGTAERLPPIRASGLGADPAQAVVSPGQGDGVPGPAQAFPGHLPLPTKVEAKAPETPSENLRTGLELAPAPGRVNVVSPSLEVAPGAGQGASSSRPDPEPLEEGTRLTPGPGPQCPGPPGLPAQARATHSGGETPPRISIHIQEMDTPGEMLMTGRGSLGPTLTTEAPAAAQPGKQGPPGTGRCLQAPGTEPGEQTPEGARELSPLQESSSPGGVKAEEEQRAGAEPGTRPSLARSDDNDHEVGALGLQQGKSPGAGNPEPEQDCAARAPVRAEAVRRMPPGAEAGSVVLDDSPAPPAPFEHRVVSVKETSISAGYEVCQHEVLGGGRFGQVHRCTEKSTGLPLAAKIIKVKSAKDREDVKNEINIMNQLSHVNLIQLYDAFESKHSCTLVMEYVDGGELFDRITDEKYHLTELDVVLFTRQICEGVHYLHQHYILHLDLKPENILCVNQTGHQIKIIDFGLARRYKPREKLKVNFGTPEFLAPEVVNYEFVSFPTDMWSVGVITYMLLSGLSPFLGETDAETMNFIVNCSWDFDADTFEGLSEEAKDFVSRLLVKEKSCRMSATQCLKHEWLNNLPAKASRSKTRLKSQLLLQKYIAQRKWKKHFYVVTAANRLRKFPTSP

Structure (SMILES)	observed	action	technique	concentration	measurement	result
Cc1ccc(C(=O)Nc2ccc(CN3CCN(C)CC3)c(C(F)(F)F)c2)cc1C#Cc1cnc2cccnn12	enzyme activity	inhibitor	–	23.5 nM	remaining activity	99%
Cc1cnn2ncc(-c3ccnc(N(C)C)n3)c2c1	binding	–	–	1 µM	remaining binding	96%
O=C1CCc2cc(Nc3cc(OC4CCOCC4)c([N+](=O)[O-])cc3Cl)ccc2N1	cell-free assay	–	competition with immobilised ligand	1 µM	remaining binding	100%
CC(C)(C)c1nc2c(s1)c1nc(N)ncc1c1ccc(NS(=O)(=O)c3c(F)cccc3F)c(F)c12	enzyme activity	inhibitor	radiometric	1 µM	remaining activity	93%
F[C@@H]1CCN(c2nccc(-c3cnn4ncccc34)n2)C1	binding	–	–	1 µM	remaining binding	100%
CC(C)(C)c1nc(-c2cccc(NS(=O)(=O)c3c(F)cccc3F)c2F)c(-c2ccnc(N)n2)s1	enzyme activity	inhibitor	radiometric	1 µM	remaining activity	100%
CC(C)(O)[C@H]1CC[C@H](Nc2ccc3ncc(-c4cccc(C(F)(F)F)c4)n3n2)CC1	enzyme activity	inhibitor	–	1 µM	remaining activity	100%
CO[C@@H](C)c1c(Nc2ccc([C@@H](N(C)C(=O)C3CCS(=O)(=O)CC3)C(F)(F)F)cc2)cnc2cc(Cl)nn12	cell-free assay	–	competition with immobilised ligand	1 µM	remaining binding	87%
O=C(Nc1cnn(-c2csc(C(=O)NC3COC3)c2)c1)Nc1ccccc1Cl	enzyme activity	inhibitor	–	5 µM	remaining activity	95.1%
Nc1ncnc2occ(-c3ccc(NC(=O)Nc4cc(C(F)(F)F)ccc4F)cc3)c12	cell-free assay	inhibitor	–	20 µM	remaining signal	0.15%
